Laboratory results published in ChEMBL document CHEMBL2331331 (J Med Chem, 2013).
The source made the active and inactive calls. The calls are words filed in the database; no cut-off is given here.

What was measured:
MV4-11 [1] = test: Induction of apoptosis in human MV4-11 cells assessed as early apoptotic cells at 0.001 uM after 24 hrs by annexin V-FITC/propidium iodide staining-based FACS flow cytometric analysis (reference value: 1.61%); format: functional
[2] = Apparent half life in Sprague-Dawley rat at 10 mg/kg/day, po; format: ADME, organism-based; set-up: route oral; details: in vivo, read-out: t1/2(app) (converted)
SK-OV-3 = test: Cytotoxicity against human SKOV3 cells assessed as growth inhibition after 72 hrs by MTT assay; details: SK-OV-3, 72 h
[3] = target: Vascular endothelial growth factor receptor 2 (Homo sapiens, UniProt P35968); test: Inhibition of VEGFR2 (unknown origin)
Sequence of Vascular endothelial growth factor receptor 2 (Homo sapiens, UniProt P35968) (P35968 whole entry): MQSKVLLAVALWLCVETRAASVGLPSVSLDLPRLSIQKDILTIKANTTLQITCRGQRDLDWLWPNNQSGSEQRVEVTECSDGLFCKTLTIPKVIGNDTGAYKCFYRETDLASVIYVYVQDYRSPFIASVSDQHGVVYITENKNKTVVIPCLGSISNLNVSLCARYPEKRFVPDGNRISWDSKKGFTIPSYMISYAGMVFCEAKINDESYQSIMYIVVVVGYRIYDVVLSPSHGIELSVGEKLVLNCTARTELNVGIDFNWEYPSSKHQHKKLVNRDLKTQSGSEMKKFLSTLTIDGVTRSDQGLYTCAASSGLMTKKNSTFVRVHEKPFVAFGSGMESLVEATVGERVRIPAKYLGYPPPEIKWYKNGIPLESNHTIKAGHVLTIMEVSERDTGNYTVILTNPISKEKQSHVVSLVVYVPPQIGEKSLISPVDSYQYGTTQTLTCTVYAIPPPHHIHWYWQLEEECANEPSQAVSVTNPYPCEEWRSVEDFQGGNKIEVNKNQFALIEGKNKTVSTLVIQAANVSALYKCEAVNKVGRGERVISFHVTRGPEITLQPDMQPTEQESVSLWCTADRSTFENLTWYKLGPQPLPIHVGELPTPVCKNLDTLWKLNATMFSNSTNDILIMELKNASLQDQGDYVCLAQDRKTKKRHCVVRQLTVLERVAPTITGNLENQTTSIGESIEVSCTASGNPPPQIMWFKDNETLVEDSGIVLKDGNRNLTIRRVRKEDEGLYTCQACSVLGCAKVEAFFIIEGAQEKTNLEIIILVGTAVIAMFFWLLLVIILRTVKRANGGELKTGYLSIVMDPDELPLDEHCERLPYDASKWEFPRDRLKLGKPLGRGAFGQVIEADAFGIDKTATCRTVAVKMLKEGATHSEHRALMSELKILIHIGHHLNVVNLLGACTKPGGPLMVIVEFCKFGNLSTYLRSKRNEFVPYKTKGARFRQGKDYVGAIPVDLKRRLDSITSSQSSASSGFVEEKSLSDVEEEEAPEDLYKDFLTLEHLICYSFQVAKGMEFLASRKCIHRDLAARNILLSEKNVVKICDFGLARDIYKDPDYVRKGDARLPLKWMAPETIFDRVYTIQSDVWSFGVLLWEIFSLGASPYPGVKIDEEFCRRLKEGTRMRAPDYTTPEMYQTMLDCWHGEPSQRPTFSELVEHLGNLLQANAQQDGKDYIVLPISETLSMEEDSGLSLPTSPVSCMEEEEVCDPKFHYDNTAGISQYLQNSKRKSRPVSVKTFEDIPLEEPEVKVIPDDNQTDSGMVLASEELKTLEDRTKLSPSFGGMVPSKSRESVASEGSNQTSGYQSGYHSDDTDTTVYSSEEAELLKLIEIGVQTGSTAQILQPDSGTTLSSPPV

U-266 = test: Cytotoxicity against human U266 cells assessed as growth inhibition after 72 hrs by MTT assay; details: U-266, 72 h
[4] = target: T1, Receptor-type tyrosine-protein kinase FLT3 (Homo sapiens, UniProt P36888); test: Inhibition of FLT3 (unknown origin)
T1 sequence (P36888 whole entry): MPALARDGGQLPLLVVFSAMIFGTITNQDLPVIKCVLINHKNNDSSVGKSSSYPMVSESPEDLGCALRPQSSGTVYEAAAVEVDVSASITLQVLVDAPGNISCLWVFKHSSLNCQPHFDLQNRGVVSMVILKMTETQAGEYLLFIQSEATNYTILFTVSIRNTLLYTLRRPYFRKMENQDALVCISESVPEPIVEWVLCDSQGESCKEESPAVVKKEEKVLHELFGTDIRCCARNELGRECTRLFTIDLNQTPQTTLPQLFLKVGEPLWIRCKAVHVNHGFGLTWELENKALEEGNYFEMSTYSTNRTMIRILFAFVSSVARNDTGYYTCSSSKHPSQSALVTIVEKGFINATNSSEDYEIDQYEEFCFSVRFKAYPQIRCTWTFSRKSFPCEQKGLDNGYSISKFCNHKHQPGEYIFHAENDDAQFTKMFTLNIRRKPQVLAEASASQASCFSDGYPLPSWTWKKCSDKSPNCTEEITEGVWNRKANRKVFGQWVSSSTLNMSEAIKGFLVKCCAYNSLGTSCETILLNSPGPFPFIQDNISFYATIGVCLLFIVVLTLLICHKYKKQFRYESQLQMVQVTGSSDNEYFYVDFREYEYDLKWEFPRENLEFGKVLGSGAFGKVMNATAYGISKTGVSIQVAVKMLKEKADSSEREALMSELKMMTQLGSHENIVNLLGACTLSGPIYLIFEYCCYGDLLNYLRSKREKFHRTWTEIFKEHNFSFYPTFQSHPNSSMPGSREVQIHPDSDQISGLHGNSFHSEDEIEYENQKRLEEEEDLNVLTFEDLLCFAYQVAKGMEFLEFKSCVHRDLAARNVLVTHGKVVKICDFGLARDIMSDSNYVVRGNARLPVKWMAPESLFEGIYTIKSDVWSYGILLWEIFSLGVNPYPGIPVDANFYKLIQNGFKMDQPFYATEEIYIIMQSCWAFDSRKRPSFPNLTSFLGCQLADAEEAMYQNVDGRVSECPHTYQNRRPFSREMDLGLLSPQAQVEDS

MCF7 = test: Cytotoxicity against human MCF7 cells assessed as growth inhibition after 72 hrs by MTT assay; details: MCF7, 72 h
K562 = test: Cytotoxicity against human K562 cells assessed as growth inhibition after 72 hrs by MTT assay; details: K562, 72 h
[5] = target: Receptor tyrosine-protein kinase erbB-2 (Homo sapiens, UniProt P04626); test: Inhibition of ERBB2 (unknown origin)
Sequence of Receptor tyrosine-protein kinase erbB-2 (P04626 whole entry): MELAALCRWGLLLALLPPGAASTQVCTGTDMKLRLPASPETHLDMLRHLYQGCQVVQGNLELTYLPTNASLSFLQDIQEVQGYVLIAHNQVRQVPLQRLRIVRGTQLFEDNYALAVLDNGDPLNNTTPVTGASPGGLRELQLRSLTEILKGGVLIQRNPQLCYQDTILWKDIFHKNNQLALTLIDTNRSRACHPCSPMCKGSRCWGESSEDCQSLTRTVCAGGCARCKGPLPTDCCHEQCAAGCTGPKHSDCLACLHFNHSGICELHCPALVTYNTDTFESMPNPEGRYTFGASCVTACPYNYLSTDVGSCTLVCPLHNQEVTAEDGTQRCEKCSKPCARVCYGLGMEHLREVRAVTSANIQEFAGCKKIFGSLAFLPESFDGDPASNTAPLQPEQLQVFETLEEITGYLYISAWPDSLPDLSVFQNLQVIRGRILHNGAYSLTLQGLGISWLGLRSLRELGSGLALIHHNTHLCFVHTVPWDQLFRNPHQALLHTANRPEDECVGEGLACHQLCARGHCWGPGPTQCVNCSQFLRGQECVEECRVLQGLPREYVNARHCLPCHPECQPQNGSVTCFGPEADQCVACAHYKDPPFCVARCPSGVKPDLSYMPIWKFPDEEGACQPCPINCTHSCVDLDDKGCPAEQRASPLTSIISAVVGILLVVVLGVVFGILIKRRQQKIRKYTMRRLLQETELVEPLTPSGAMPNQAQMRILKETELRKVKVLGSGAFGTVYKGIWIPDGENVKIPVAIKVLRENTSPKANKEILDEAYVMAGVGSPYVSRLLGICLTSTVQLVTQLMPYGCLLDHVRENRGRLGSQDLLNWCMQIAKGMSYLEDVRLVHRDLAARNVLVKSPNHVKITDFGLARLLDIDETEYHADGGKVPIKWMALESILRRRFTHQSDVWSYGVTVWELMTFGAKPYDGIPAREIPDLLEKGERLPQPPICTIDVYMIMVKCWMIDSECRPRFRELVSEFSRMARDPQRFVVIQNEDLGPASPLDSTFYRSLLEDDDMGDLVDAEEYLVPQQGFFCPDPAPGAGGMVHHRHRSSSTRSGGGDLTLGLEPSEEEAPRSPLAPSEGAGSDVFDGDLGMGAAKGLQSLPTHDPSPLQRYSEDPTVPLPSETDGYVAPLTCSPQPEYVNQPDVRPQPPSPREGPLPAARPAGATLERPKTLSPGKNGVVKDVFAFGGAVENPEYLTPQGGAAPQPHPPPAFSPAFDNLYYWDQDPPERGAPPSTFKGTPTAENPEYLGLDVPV
In short: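 Single selected panel of recombinant human protein kinases, screened in vitro. The value reported is the IC50 against each kinase.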

MV4-11 [6] = test: Induction of apoptosis in human MV4-11 cells assessed as late apoptotic cells at 0.03 uM after 24 hrs by annexin V-FITC/propidium iodide staining-based FACS flow cytometric analysis (reference value: 4.28%); format: functional
[7] = target: Mitogen-activated protein kinase kinase kinase 9 (Homo sapiens, UniProt P80192); test: Inhibition of MLK1 (unknown origin)
HL-60 = test: Cytotoxicity against human HL60 cells assessed as growth inhibition after 72 hrs by MTT assay; details: HL-60, 72 h
[8] = target: Receptor-type tyrosine-protein kinase FLT3 (Homo sapiens, UniProt P36888, ITD); test: Binding affinity to FLT3-ITD mutant (unknown origin)
LoVo = test: Cytotoxicity against human LoVo cells assessed as growth inhibition after 72 hrs by MTT assay
[9] = target: Serine/threonine-protein kinase PAK 2 (Homo sapiens, UniProt Q13177); test: Inhibition of PAK2 (unknown origin)
Sequence of Serine/threonine-protein kinase PAK 2 (Q13177 whole entry): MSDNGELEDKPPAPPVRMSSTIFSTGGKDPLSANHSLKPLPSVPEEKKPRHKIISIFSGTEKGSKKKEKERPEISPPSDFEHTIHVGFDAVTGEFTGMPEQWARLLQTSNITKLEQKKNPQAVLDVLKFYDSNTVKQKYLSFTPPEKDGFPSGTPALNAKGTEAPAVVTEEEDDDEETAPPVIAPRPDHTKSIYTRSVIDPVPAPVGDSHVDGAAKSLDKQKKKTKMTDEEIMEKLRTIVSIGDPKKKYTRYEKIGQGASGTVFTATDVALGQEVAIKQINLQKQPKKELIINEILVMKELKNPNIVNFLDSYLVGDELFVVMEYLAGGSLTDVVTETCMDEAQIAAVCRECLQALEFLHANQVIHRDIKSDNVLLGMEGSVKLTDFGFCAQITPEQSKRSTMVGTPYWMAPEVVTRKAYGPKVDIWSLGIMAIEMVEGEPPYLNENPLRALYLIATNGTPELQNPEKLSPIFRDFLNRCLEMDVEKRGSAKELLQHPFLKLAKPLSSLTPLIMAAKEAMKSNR

[10] = target: Vascular endothelial growth factor receptor 2 (Danio rerio) (UniProt Q5GIT4); test: Inhibition of VEGFR2 in transgenic zebrafish embryo assessed as inhibition of intersegmental vessels formation at 5 uM measured 33 hrs post fertilization by fluorescence microscopic analysis
Sequence of Vascular endothelial growth factor receptor 2 (Danio rerio) (Q5GIT4 whole entry): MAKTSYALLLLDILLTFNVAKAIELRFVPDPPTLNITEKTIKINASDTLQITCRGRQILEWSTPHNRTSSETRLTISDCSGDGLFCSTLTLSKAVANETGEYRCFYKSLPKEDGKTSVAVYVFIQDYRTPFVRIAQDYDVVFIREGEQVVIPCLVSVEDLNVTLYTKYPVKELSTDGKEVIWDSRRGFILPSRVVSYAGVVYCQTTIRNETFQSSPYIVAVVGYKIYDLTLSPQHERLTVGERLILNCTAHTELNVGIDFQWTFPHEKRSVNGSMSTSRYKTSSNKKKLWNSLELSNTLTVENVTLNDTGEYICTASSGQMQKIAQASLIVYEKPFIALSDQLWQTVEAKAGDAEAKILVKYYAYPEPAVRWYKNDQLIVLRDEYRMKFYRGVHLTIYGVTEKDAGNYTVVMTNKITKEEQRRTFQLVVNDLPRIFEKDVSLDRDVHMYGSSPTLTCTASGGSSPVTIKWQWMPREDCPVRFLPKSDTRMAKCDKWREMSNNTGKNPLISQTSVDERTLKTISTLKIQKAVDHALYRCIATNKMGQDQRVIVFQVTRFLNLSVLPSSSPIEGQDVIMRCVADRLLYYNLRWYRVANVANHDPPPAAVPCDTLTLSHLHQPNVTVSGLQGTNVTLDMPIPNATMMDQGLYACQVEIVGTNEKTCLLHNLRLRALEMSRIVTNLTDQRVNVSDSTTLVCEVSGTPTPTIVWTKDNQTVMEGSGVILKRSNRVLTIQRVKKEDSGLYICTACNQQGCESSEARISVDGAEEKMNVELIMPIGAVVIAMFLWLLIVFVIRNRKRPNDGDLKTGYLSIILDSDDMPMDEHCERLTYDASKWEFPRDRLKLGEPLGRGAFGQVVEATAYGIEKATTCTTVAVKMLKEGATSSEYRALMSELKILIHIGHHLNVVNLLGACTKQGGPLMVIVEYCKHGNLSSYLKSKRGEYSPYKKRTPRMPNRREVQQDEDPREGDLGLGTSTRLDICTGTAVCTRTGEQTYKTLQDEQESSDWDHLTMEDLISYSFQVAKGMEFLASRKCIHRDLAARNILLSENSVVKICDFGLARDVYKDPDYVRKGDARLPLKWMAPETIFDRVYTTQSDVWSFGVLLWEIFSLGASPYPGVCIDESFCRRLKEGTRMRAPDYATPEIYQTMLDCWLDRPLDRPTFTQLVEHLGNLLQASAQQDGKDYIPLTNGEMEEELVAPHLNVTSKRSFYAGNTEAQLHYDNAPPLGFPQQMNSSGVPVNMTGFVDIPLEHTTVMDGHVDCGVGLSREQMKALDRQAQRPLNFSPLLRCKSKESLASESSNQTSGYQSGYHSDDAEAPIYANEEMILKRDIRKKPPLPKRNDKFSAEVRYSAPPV
In short: (§1)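 FLK-1:EGFP transgenic zebrafish embryos, 10 per well, exposed at 28.5 °C from 15 to 31 hpf to compound in fish water at 1.25, 2.5 or 5 μM (diluted from a 10 mmol/L DMSO stock); 0.3% DMSO as vehicle control. Embryos were imaged at 33 hpf, and ISVs above the yolk extension were scored for length. n = 11, mean ± SD, ANOVA.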

MV4-11 [11] = test: Induction of apoptosis in FLT3-ITD-positive human MV4-11 cells xenografted in NOD-SCID mouse assessed as increase in apoptotic cells at 10 mg/kg/day, po by TUNEL assay; format: functional, organism-based; details: TDE = time-dependent effect
In short: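 Mice (NOD-SCID) bearing sc MV4-11 tumors given 10 mg/kg/d by oral gavage. Tumors removed after 2–4 days and formalin-fixed. Sections immunostained for Ki67 (proliferation) or p-STAT5, or TUNEL-stained (apoptosis). Imaged by light microscopy and compared with vehicle group.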

[12] = Cmax in Sprague-Dawley rat at 10 mg/kg/day, po measured within 7 hrs; format: ADME, organism-based; set-up: dose 10 mg/kg/day, route oral; details: in vivo
[13] = target: Megakaryocyte-associated tyrosine-protein kinase (Homo sapiens, UniProt P42679); test: Inhibition of CTK (unknown origin)
Sequence of Megakaryocyte-associated tyrosine-protein kinase (P42679 whole entry): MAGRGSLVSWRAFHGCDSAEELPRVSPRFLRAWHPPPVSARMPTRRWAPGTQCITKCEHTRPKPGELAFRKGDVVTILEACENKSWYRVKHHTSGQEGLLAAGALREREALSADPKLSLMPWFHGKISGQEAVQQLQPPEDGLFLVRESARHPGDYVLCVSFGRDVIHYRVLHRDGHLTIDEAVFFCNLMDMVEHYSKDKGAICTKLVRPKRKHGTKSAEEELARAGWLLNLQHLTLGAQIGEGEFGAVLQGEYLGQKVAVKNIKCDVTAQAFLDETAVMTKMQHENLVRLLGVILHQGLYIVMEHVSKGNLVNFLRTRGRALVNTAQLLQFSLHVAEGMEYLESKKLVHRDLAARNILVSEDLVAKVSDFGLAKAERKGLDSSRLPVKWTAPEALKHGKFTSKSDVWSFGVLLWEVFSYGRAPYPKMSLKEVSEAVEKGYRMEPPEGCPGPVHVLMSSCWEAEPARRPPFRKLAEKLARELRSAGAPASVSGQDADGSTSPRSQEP

Mus musculus = test: Toxicity in NOD-SCID mouse xenografted with FLT3-ITD-positive human MV4-11 cells assessed as body weight loss at 1 to 10 mg/kg/day, po administered 18 days measured every 3 days for 18 days; format: organism-based; set-up: route oral; details: in vivo, 432 h
In short: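 NOD-SCID mice, 5–6 weeks old, received 100 μL of MV4-11 cells sc (1 × 10⁸/mL in serum-free medium). At 300–500 mm³ tumors, mice were grouped (six per group) and gavaged once daily for 18 days at 1, 3 or 10 mg/kg/d. Vehicle was 12.5% castor oil, 12.5% ethanol and 75% water. Body weights were tracked; tumors were measured every 3 d.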

[14] = target: Vascular endothelial growth factor receptor 2 (Danio rerio) (UniProt Q5GIT4); test: (§2) Inhibition of VEGFR2 in transgenic zebrafish embryo assessed as inhibition of intersegmental vessels formation measured 33 hrs post fertilization by fluorescence microscopic analysis; in short: as §1
[15] = target: Vascular endothelial growth factor receptor 2 (Danio rerio, UniProt Q5GIT4); test: as §2; in short: as §1
Sequence of Vascular endothelial growth factor receptor 2 (Danio rerio, UniProt Q5GIT4) (Q5GIT4 whole entry): as the sequence (Q5GIT4 whole entry) above

Raji = test: Cytotoxicity against human Raji cells assessed as growth inhibition after 72 hrs by MTT assay

- half-life [2]: 12.6 h
- IC50 [3]: 0.012 µM
- IC50 [4]: 0.039 µM
- IC50 [5]: > 10 µM
- IC50 [7]: > 10 µM
- Kd [8]: 0.0043 µM
- IC50 [9]: > 10 µM
- inhibition [10]: Active
- Cmax [12]: 15100 ng/mL
- IC50 [13]: > 10 µM
- inhibition [14]: Dose-dependent effect
- IC50 [15]: 2.5 µM
Compound: O=C(Nc1ccc(Oc2ncnc3[nH]ncc23)cc1)Nc1ccc(Cl)c(C(F)(F)F)c1
- Activity (MV4-11 [1]): 4.15%
- IC50 (SK-OV-3): > 10 µM
- IC50 (U-266): > 10 µM
- IC50 (MCF7): > 10 µM
- IC50 (K562): > 10 µM
- Activity (MV4-11 [6]): 17.8%
- IC50 (HL-60): > 10 µM
- IC50 (LoVo): > 10 µM
- Activity (MV4-11 [11]): tde
- Activity (Mus musculus): Non-toxic
- IC50 (Raji): > 10 µM
